Test results: ChEMBL document CHEMBL4725282, “Discovery of a Conformationally Constrained Oxazolidinone with Improved Safety and Efficacy Profiles for the Treatment of Multidrug-Resistant Tuberculosis” (J Med Chem, 2020)

Legend:
[1] = Genotoxicity in CHO-WBL cells assessed as chromosome aberration at 90 to 397.1 ug/ml incubated for 3 hrs followed by compound washout and measured after 17 hrs in presence of S9 fraction by Giemsa staining based; assay type: toxicity, subcellular, Cricetulus griseus; conditions: chinese hamster, s9, 3 h, dose 90-397.1 µg/ml
Summary of the method: (§1)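 CHO-WBL cells in McCoy's 5A with 10% FBS, seeded 20-24 h before treatment. Compound in DMSO, with or without serum-free S-9 mix. Treatment either 3 h, then HBSS wash and 17 h further culture, or 20 h; harvest at 20 h from treatment start. Colcemid 0.1 μg/mL for the final 2 h, hypotonic KCl, methanol:acetic acid fixation, Giemsa stain. 300 metaphases per concentration (150 per duplicate flask) scored.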

[2] = Toxicity in female Sprague-Dawley rat assessed as abnormalities in urine at 50 to 450 mg/kg/day, po administered for 4 weeks measured within last 7 days of treatment period; assay type: organism-based; conditions: in vivo, 672 h, dose 50-450 mg/kg/day
Summary of the method: (§2)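 SD rats, 6-7 weeks, 12 male and 12 female per group. Oral dosing once daily at 50, 150 or 450 mg/kg/day or vehicle for 4 weeks, then 2-week recovery. 8 per sex dissected after last dose, remaining 4 per sex after 14-day recovery. Body weight, urine, food intake and clinical signs monitored.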

[3] = Toxicity in female Sprague-Dawley rat assessed as change in mean corpuscular volume at 450 mg/kg/day, po administered for 4 weeks followed by 2 week recovery period (Rvb =56.1 +/- 0.8 fL); assay type: organism-based; conditions: in vivo, 672 h
[4] = Toxicity in male Sprague-Dawley rat assessed as change in lymphocyte level at 450 mg/kg/day, po administered for 4 weeks followed by 2 week recovery period (Rvb =77.4 +/- 3.7 %); assay type: organism-based; conditions: in vivo, 672 h
[5] = Toxicity in male Sprague-Dawley rat assessed as change in platelet count at 450 mg/kg/day, po administered for 4 weeks followed by 2 week recovery period (Rvb =1077 +/- 117 10^9/L); assay type: organism-based; conditions: in vivo, 672 h
[6] = Toxicity in female Sprague-Dawley rat assessed as change in white blood cell count at 450 mg/kg/day, po administered for 4 weeks followed by 2 week recovery period (Rvb =3.61 +/- 0.75 10^9/L); assay type: organism-based; conditions: in vivo, 672 h
[7] = Toxicity in female Sprague-Dawley rat assessed as change in neutrophil level at 450 mg/kg/day, po administered for 4 weeks followed by 2 week recovery period (Rvb =18.5 +/- 5.3 %); assay type: organism-based; conditions: in vivo, 672 h
[8] = Toxicity in female Sprague-Dawley rat assessed as histopathological changes in bone marrow at 450 mg/kg/day, po administered for 4 weeks measured post last dose; assay type: organism-based; conditions: in vivo, 672 h
Summary of the method: (§3)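 SD rats, 6-7 weeks old (96 in total), split into vehicle, 50, 150 and 450 mg/kg/day groups of 12 females and 12 males each, given oral doses once daily for 4 weeks, then 2 weeks of recovery. Mortality, body weight, food intake, eyes, urine and neuropsychic signs were observed. Organ and bone marrow histopathology was done on 8 rats per sex per group after the last dose and on the remaining 4 per sex after 14 days of recovery.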

[9] = Toxicity in female Sprague-Dawley rat assessed as ophthalmic changes at 50 to 450 mg/kg/day, po administered for 4 weeks followed by 2 week recovery period measured within 7 days of post recover period; assay type: organism-based; conditions: in vivo, 672 h, dose 50-450 mg/kg/day; summary of the method: as §3
[10] = Toxicity in male Sprague-Dawley rat assessed as ophthalmic changes at 50 to 450 mg/kg/day, po administered for 4 weeks followed by 2 week recovery period; assay type: organism-based; conditions: in vivo, 1008 h, dose 50-450 mg/kg/day, time 6 weeks
[11] = Toxicity in female Sprague-Dawley rat assessed as mortality at 50 to 450 mg/kg/day, po administered for 4 weeks; assay type: organism-based; conditions: in vivo, 672 h, dose 50-450 mg/kg/day; summary of the method: as §3
[12] = Toxicity in male Sprague-Dawley rat assessed as histopathological changes at 50 to 450 mg/kg/day, po administered for 4 weeks followed by 2 week recovery period; assay type: organism-based; conditions: in vivo, 672 h, dose 50-450 mg/kg/day
[13] = Toxicity in male Sprague-Dawley rat assessed as histopathological changes in bone marrow at 450 mg/kg/day, po administered for 4 weeks followed by 2 week recovery period; assay type: organism-based; conditions: in vivo, 672 h
[14] = Toxicity in female Sprague-Dawley rat assessed as change in mean corpuscular volume at 50 mg/kg/day, po administered for 4 weeks followed by 2 week recovery period (Rvb =56.1 +/- 0.8 fL); assay type: organism-based; conditions: in vivo, 672 h
[15] = Toxicity in male Sprague-Dawley rat assessed as mortality at 50 to 450 mg/kg/day, po administered for 4 weeks followed by 2 week recovery period; assay type: organism-based; conditions: in vivo, 672 h, dose 50-450 mg/kg/day
[16] = Volume of distribution in Balb/c mouse at 2.5 mg/kg, iv by LC-MS/MS analysis; assay type: ADME, organism-based; conditions: in vivo
[17] = Toxicity in male Sprague-Dawley rat assessed as change in neutrophil level at 450 mg/kg/day, po administered for 4 weeks followed by 2 week recovery period (Rvb =15.9 +/- 3.4 %); assay type: organism-based; conditions: in vivo, 672 h
[18] = Toxicity in male Sprague-Dawley rat assessed as change in white blood cell count at 150 mg/kg/day, po administered for 4 weeks followed by 2 week recovery period (Rvb =6.12 +/- 1.10 10^9/L); assay type: organism-based; conditions: in vivo, 672 h
Summary of the method: (§4)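 SD rats aged 6-7 weeks, 24 per group (12 female, 12 male): vehicle, 50, 150 or 450 mg/kg/day given orally once daily for 4 weeks, then 2-week recovery. 8 per sex per group dissected after the last dose and 4 per sex after 14-day recovery. Hematology included WBC count, reported as mean ± SD (n = 12), compared with vehicle.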

[19] = Toxicity in female Sprague-Dawley rat assessed as change in neutrophil level at 50 mg/kg/day, po administered for 4 weeks followed by 2 week recovery period (Rvb =18.5 +/- 5.3 %); assay type: organism-based; conditions: in vivo, 672 h
[20] = Toxicity in male Sprague-Dawley rat assessed as change in red blood cell count at 50 mg/kg/day, po administered for 4 weeks followed by 2 week recovery period (Rvb =7.86 +/- 0.32 10^12/L); assay type: organism-based; conditions: in vivo, 672 h
[21] = Genotoxicity in CHO-WBL cells assessed as chromosome aberration at 20 to 150 ug/ml measured after 20 hrs in absence of S9 fraction by Giemsa staining based; assay type: toxicity, cell-based, Cricetulus griseus; conditions: chinese hamster, dose 20-150 µg/ml; summary of the method: as §1
[22] = Toxicity in male Sprague-Dawley rat assessed as change in red blood cell count at 450 mg/kg/day, po administered for 4 weeks followed by 2 week recovery period (Rvb =7.86 +/- 0.32 10^12/L); assay type: organism-based; conditions: in vivo, 672 h
[23] = Toxicity in male Sprague-Dawley rat assessed as change in mean corpuscular hemoglobin at 50 mg/kg/day, po administered for 4 weeks followed by 2 week recovery period (Rvb =18.3 +/- 0.4 pg); assay type: organism-based; conditions: in vivo, 672 h
[24] = Toxicity in male Sprague-Dawley rat assessed as body weight loss at 50 to 450 mg/kg/day, po administered for 4 weeks followed by 2 week recovery period measured at 1 week interval; assay type: organism-based; conditions: in vivo, 672 h, dose 50-450 mg/kg/day; summary of the method: as §3
[25] = Toxicity in male Sprague-Dawley rat assessed as change in white blood cell count at 450 mg/kg/day, po administered for 4 weeks followed by 2 week recovery period (Rvb =6.12 +/- 1.10 10^9/L); assay type: organism-based; conditions: in vivo, 672 h; summary of the method: as §4
[26] = Toxicity in female Sprague-Dawley rat assessed as body weight loss at 50 to 450 mg/kg/day, po administered for 4 weeks measured at 1 week interval; assay type: organism-based; conditions: in vivo, 672 h, dose 50-450 mg/kg/day; summary of the method: as §2

CC(=O)NC[C@@H]1OC(=O)N2c3cc(F)c(N4CC[S+]([O-])CC4)cc3OC[C@@H]12
Activity [1]: Non-Toxic

CC(=O)NC[C@@H]1OC(=O)N2c3cc(F)c(N4CCSCC4)cc3OC[C@@H]12
Activity [2]: Non-Toxic
Activity [3]: 56.5 fL
Activity [4]: 80.7%
Activity [5]: 1038 10^9/L
Activity [6]: 2.82 10^9/L
Activity [7]: 11.8%
Activity [8]: Non-Toxic
Activity [9]: Non-Toxic
Activity [10]: Non-Toxic
Activity [11]: Non-Toxic
Activity [12]: Non-Toxic
Activity [13]: Non-Toxic
Activity [14]: 56.5 fL
Activity [15]: Non-Toxic
Vd [16]: 2.72 L/kg
Activity [17]: 13.7%
Activity [18]: 6.11 10^9/L
Activity [19]: 14.8%
Activity [20]: 7.29 10^12/L
Activity [21]: Non-Toxic
Activity [22]: 7.46 10^12/L
Activity [23]: 18.7 pg
Activity [24]: Non-Toxic
Activity [25]: 5.06 10^9/L
Activity [26]: Non-Toxic
